From PubChem BioAssay
A selection: hits, their analogues and other compounds. The true share with any hit is near 1.6%.
SKN-1 block: inhibitors of C. elegans SKN-1; C. elegans VP596 Pgst-4::GFP/RFP ratio, acrylamide-induced, 24 h; inhibition, % at 21.8 µM; hit rate 0.49% among 360,000; AID 624304;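 active means interference check ratio from 0.5 to 1.5 plus GFP to RFP signal ratio inhibition reaching or exceeding a fixed threshold, cut at about 30% in these data, passing the limit was not always enough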
pCIP destab: lowers stability of the mouse p/CIP coactivator protein | hit rate 0.01% among 290,000 | decrease of EGFP signal, % at 10 µM | Q05BA5 | F442A p/CIP-EGFP cells, EGFP fluorescence, 16 h;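 active means EGFP signal decrease of at least 30% at 10 µM or well 3 SD below plate mean, unless failing retest; inactive means the rest, including hits failing retest or dose response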
bovine MsrA act: bovine methionine sulfoxide reductase A activation. activation, % at 10.6 µM. AID 602163. purified bovine MsrA, absorbance read-out. hit rate 0.3% among 360,000; in the data active means activation above about 7.5%;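 further: 0% = vehicle and 100% = reference activator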
MT1-MMP act inh: blocks activation of human MT1-MMP; GFP/RFP ratio change, % at 20 µM; hit rate 0.061% among 360,000; HT1080 RFP-PRO-GFP cells, GFP/RFP ratio fluorescence, overnight; percent of plate control window, DMSO zero; P50281;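 active means GFP/RFP ratio change of at least 30% with cell ATP level not reduced by more than half and red fluorescence within 50% of control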
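Test system: HT1080 RFP-PRO-GFP cells; Benchmarks: DMSO and RFP-L50D-GFP cell wells; Timing: cells overnight before dosing, compound overnight, 37 °C, 5% CO2; Compound: one 20 µM compound dose with 1% DMSO; Read-out: GFP/RFP fluorescence ratio.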
MsrA inhibitor: bovine MsrA inhibition. AID 651718. hit rate 0.75% among 360,000. purified bovine MsrA, absorbance read-out. inhibition, % at 15.5 µM; in the data active means inhibition above about 4.5%;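 further: 0% = vehicle wells with enzyme and 100% = reference inhibitor wells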
The depositor's hits bear a star; x = no result shown.

SMILES	SKN-1 block	pCIP destab	bovine MsrA act	MT1-MMP act inh	MsrA inhibitor
CCOC(=O)C1=C(CSc2nc(-c3ccccc3)ccc2C#N)OC(N)=C(C#N)C1c1ccc(OC)cc1 (stereo not drawn)	43*	-57	-2	-42	1
CN(C)C(=O)CN1C(=O)NC2(CCc3ccccc32)C1=O (stereo not drawn)	37*	3	-2	0	-1
Nc1ccc(-c2nc3ccc([N+](=O)[O-])cc3[nH]2)cc1	-7	-3	-10	-2	2
O=C1CCCN1CCCN=c1c([N+](=O)[O-])nn(-c2ccc(Cl)cc2)n1O	7	-12	-2	3	1
CCOC(=O)c1cn(CC)c2cc(N3CCOCC3)c(F)cc2c1=O	40*	3	-5	-1	2
Cc1ccc(NC(=O)c2cc(=O)[nH]c3ccc(S(=O)(=O)N4CCOCC4)cc23)cc1	4	x	-2	1	0
O=C(CSc1nc(O)c(C2CCCCC2)c(=O)[nH]1)NCC1CCCO1 (stereo not drawn)	31*	x	-8	-3	1
Cn1c(-c2ccc(Br)o2)nc2cc(Br)ccc21	43*	5	-6	7	0
Cc1c(C(=O)N2CCCC2)sc(NC(=O)c2ccccc2)c1C#N	0	-7	-3	-5	4.6*
Clc1ccc(-c2nc(-c3ccncc3)no2)c(Cl)c1	36*	x	-2	0	-1
CCOc1cc(C(N)=O)cc(Br)c1OC	44*	5	0	-6	0
COc1ccc(C)cc1N	x	x	x	x	1
CN(C)c1ccc(N=Cc2nc(-c3ccccc3)oc2O)cc1	46	-39	-7	-84	0
CCOC(=O)/C=C(\C)Sc1cc(O)c2ccccc2c1O	18	-3	3	-4	41*
COCCCn1cnc2c(c1=O)c1nc3ccccc3nc1n2CCc1ccccc1	36*	-3	-2	7	1
Cn1cccc1/C=C1\SC(=S)N(NC(=O)c2ccc(F)cc2)C1=O	22	-3	-6	-1	2
CCN=C1NC(c2ccc(F)cc2)C(C(=O)OC)=C(C)N1Cc1cccc(C(F)(F)F)c1 (stereo not drawn)	x	x	x	x	-3
Cc1cc(C)c(OCCOCCN2CCNCC2)c(C)c1	39*	-3	-1	-11	0
O=C1CC(NNC(=O)c2ccccc2)C(=O)N1 (stereo not drawn)	2	-4	1	1	1
Cc1c(CCOC(=O)C23CC4(C)CC(C)(CC(C)(C4)C2)C3)sc[n+]1CC(=O)c1ccccc1	38*	-8	3	-11	-1
CCCCOC(=O)Cn1c(=O)c2c(nc3n2CCCCN3c2ccc(C)cc2)n(C)c1=O	20	-4	-3	1	-1
CCCCc1c(-c2ccccc2OC)ncn1Cc1cc(F)ccc1F	x	x	x	x	0
O=C(N[C@H](Cc1ccccc1)C(=O)N1CCN(c2ncccn2)CC1)[C@H]1O[C@@H](n2ccc(=O)[nH]c2=O)[C@H](O)[C@@H]1O	x	x	x	x	2
COc1ccc(N2C(=O)CN=C2Nc2nc(C)cc(C)n2)cc1	-16	-14	-1	0	4.5*
CCCC(=O)N1CCN(c2ccc(NC(=O)c3cc4ccccc4o3)cc2)CC1	48*	-5	-3	1	2
SMILES	SKN-1 block	pCIP destab	bovine MsrA act	MT1-MMP act inh	MsrA inhibitor
COC(=O)CN1C(=O)[C@H]2[C@@H](/C=C/c3ccccc3)N3C(=O)CN(Cc4ccc(-c5ccccc5)cc4)C(=O)[C@@]3(C)[C@H]2C1=O	8	x	-12	x	-1
CC(=O)O[C@@H]1C=C[C@@H](C#Cc2ccc(C(C)(C)C)cc2)O[C@@H]1COC(=O)Nc1ccccc1	x	x	x	x	1
CCCC1S/C(=N/N=C/c2cccs2)NC1=O (stereo not drawn)	2	8	-6	-2	3
Clc1ccccc1-c1nc(-c2ccc(Br)o2)no1	67*	-4	-3	-6	1
Cc1ccc(NC(=O)c2ccccc2)cc1	29	-6	-1	8	1
O=[N+]([O-])c1cc(Cl)ccc1-c1nc(-c2ccccc2)no1	19	-1	1	-3	0
CSc1ccccc1C(=O)NCCOc1cccc(C)c1	40*	-7	-8	-4	-1
NS(=O)(=O)c1ccc(OCCCN2CCC(C(O)(c3ccccc3)c3ccccc3)CC2)cc1	x	x	x	x	1
CCOc1cccc(C=NNC(=O)C(=O)Nc2cccc(C(F)(F)F)c2)c1O	x	x	x	x	2
